From ChEMBL document CHEMBL5724801, “EUbOPEN Chemogenomics Library - Multiplex” (2024)
Where “and” joins values, the source holds several entries; their conditions need not be identical. Equal entries are not always repeated.

Columns and labels:
HEK-293T = assay: Multiplex assay against HEK293T; format: toxicity, cell-based; details: human
In short: (§1)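 Four dyes were applied at seeding to live cells: Hoechst33342, BioTracker Green Microtubule Cytoskeleton Dye, MitoTracker Red and Annexin V Alexa Fluor 680. Imaging after compound addition used a CQ1 microscope at 37°C and 5% CO2. CellPathfinder machine-learning gating then sorted cells into Hoechst high-intensity objects or normal cells, normal cells into healthy, pyknosed or fragmented nuclei, and pyknosed cells into mitotic or apoptotic, with tubulin, mitochondrial-mass and membrane-permeability phenotypes given as per cents of healthy-nucleus cells.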

U2OS = assay: Multiplex assay against U2OS; format: toxicity, cell-based; details: human; in short: as §1
[1] = 12 h, 1 µM, compound concentration 1 uM
[2] = 12 h, 10 µM, compound concentration 10 uM
[3] = 24 h, 1 µM, compound concentration 1 uM
[4] = 24 h, 10 µM, compound concentration 10 uM
[5] = 48 h, 1 µM, compound concentration 1 uM
[6] = 48 h, 10 µM, compound concentration 10 uM

O=C(Nc1ccccc1Cl)c1cnc2ccc(C3CCNCC3)cn12.O=C(O)C(=O)O was tested, and the “Population Apoptotic (%)” value (HEK-293T; [1]) was 13.38% and 9.73%, the “Population Fragmented Nuclei (%)” value (HEK-293T; [1]) was 1.98% and 9.79% and the “Population Hoechst High Intensity Objects (%)” value (HEK-293T; [1]) was 0.39% and 0%. The “Population Membrane Permeable-Phenotype (%)” value (HEK-293T; [1]) was 1.89% and 0%, the “Population Mitotic Cells (%)” value (HEK-293T; [1]) was 86.62% and 90.27% and the “Population Normal (%)” value (HEK-293T; [1]) was 99.61% and 100%. For the same compound, the “Population Pyknosed Nuclei (%)” value (HEK-293T; [1]) was 56.13% and 79.02%, the “Population Tubulin-Different-Phenotype (%)” value (HEK-293T; [1]) was 20.75% and 18.75% and the “Total Cell Count” value (HEK-293T; [1]) was 254 and 143. The “Population Apoptotic (%)” value (HEK-293T; [2]) was 16.08% and 15.91%, the “Population Fragmented Nuclei (%)” value (HEK-293T; [2]) was 4.31% and 3.38% and the “Population Hoechst High Intensity Objects (%)” value (HEK-293T; [2]) was 0.48% and 0%. The “Population Membrane Permeable-Phenotype (%)” value (HEK-293T; [2]) was 1.75% and 0%, the “Population Mitochondria Different-Phenotype (%)” value (HEK-293T; [2]) was 66.67% and 72.73% and the “Population Mitotic Cells (%)” value (HEK-293T; [2]) was 83.92% and 84.09%. For the same compound, the “Population Normal (%)” value (HEK-293T; [2]) was 99.52% and 100%, the “Population Pyknosed Nuclei (%)” value (HEK-293T; [2]) was 68.42% and 89.19% and the “Population Tubulin-Different-Phenotype (%)” value (HEK-293T; [2]) was 52.63% and 54.55%. The “Total Cell Count” value (HEK-293T; [2]) was 210 and 148, the “Population Apoptotic (%)” value (HEK-293T; [3]) was 19.23% and 23.68% and the “Population Fragmented Nuclei (%)” value (HEK-293T; [3]) was 1.95% and 4.9%. The “Population Hoechst High Intensity Objects (%)” value (HEK-293T; [3]) was 0.97% and 0%, the “Population Membrane Permeable-Phenotype (%)” value (HEK-293T; [3]) was 0.74% and 4.55% and the “Population Mitochondria Different-Phenotype (%)” value (HEK-293T; [3]) was 37.5% and 22.73%. The “Population Mitotic Cells (%)” value (HEK-293T; [3]) was 80.77% and 76.32%, the “Population Normal (%)” value (HEK-293T; [3]) was 99.03% and 100% and the “Population Pyknosed Nuclei (%)” value (HEK-293T; [3]) was 31.71% and 79.72%. For the same compound, the “Population Tubulin-Different-Phenotype (%)” value (HEK-293T; [3]) was 31.25% and 22.73%, the “Total Cell Count” value (HEK-293T; [3]) was 414 and 143 and the “Population Apoptotic (%)” value (HEK-293T; [4]) was 34.45% and 29.91%. For the same compound, the “Population Fragmented Nuclei (%)” value (HEK-293T; [4]) was 4.76% and 4%, the “Population Healthy Nuclei (%)” value (HEK-293T; [4]) was 43.72% and 18% and the “Population Hoechst High Intensity Objects (%)” value (HEK-293T; [4]) was 0%. The “Population Membrane Permeable-Phenotype (%)” value (HEK-293T; [4]) was 0.99% and 3.7%, the “Population Mitochondria Different-Phenotype (%)” value (HEK-293T; [4]) was 74.26% and 51.85% and the “Population Mitotic Cells (%)” value (HEK-293T; [4]) was 65.55% and 70.09%. The “Population Normal (%)” value (HEK-293T; [4]) was 100%, the “Population Pyknosed Nuclei (%)” value (HEK-293T; [4]) was 51.52% and 78% and the “Population Tubulin-Different-Phenotype (%)” value (HEK-293T; [4]) was 81.19% and 40.74%. The “Total Cell Count” value (HEK-293T; [4]) was 231 and 150, the “Population Apoptotic (%)” value (HEK-293T; [5]) was 9.3% and 24.49% and the “Population Fragmented Nuclei (%)” value (HEK-293T; [5]) was 3.3% and 6.21%. For the same compound, the “Population Healthy Nuclei (%)” value (HEK-293T; [5]) was 83.82% and 32.92%, the “Population Hoechst High Intensity Objects (%)” value (HEK-293T; [5]) was 0.1% and 0% and the “Population Membrane Permeable-Phenotype (%)” value (HEK-293T; [5]) was 2.62% and 1.89%. The “Population Mitochondria Different-Phenotype (%)” value (HEK-293T; [5]) was 28.13% and 43.4%, the “Population Mitotic Cells (%)” value (HEK-293T; [5]) was 90.7% and 75.51% and the “Population Normal (%)” value (HEK-293T; [5]) was 99.9% and 100%. For the same compound, the “Population Apoptotic (%)” value (HEK-293T; [6]) was 20% and 23.23%, the “Population Fragmented Nuclei (%)” value (HEK-293T; [6]) was 3.53% and 4.03% and the “Population Healthy Nuclei (%)” value (HEK-293T; [6]) was 73.65% and 29.53%. For the same compound, the “Population Hoechst High Intensity Objects (%)” value (HEK-293T; [6]) was 0.21% and 0%, the “Population Membrane Permeable-Phenotype (%)” value (HEK-293T; [6]) was 1.97% and 0% and the “Population Mitochondria Different-Phenotype (%)” value (HEK-293T; [6]) was 64.51% and 56.82%. The “Population Mitotic Cells (%)” value (HEK-293T; [6]) was 80% and 76.77%, the “Population Normal (%)” value (HEK-293T; [6]) was 99.79% and 100% and the “Population Pyknosed Nuclei (%)” value (HEK-293T; [6]) was 22.82% and 66.44%. The “Population Tubulin-Different-Phenotype (%)” value (HEK-293T; [6]) was 33.24% and 81.82%, the “Population Apoptotic (%)” value (U2OS; [1]) was 34.62% and 26.09% and the “Population Fragmented Nuclei (%)” value (U2OS; [1]) was 1.77% and 0.57%. The “Population Healthy Nuclei (%)” value (U2OS; [1]) was 86.73% and 86.21%, the “Population Hoechst High Intensity Objects (%)” value (U2OS; [1]) was 0% and the “Population Membrane Permeable-Phenotype (%)” value (U2OS; [1]) was 0.77% and 5.33%. The “Population Mitochondria Different-Phenotype (%)” value (U2OS; [1]) was 0% and 4%, the “Population Mitotic Cells (%)” value (U2OS; [1]) was 65.38% and 73.91% and the “Population Normal (%)” value (U2OS; [1]) was 100%. For the same compound, the “Population Pyknosed Nuclei (%)” value (U2OS; [1]) was 11.5% and 13.22%, the “Population Tubulin-Different-Phenotype (%)” value (U2OS; [1]) was 0.26% and 0.67% and the “Total Cell Count” value (U2OS; [1]) was 452 and 174. For the same compound, the “Population Apoptotic (%)” value (U2OS; [2]) was 36.51% and 44.74%, the “Population Fragmented Nuclei (%)” value (U2OS; [2]) was 2.48% and 4.95% and the “Population Healthy Nuclei (%)” value (U2OS; [2]) was 81.93% and 76.24%. For the same compound, the “Population Hoechst High Intensity Objects (%)” value (U2OS; [2]) was 0%, the “Population Membrane Permeable-Phenotype (%)” value (U2OS; [2]) was 2.42% and 7.79% and the “Population Mitochondria Different-Phenotype (%)” value (U2OS; [2]) was 0% and 9.09%. For the same compound, the “Population Mitotic Cells (%)” value (U2OS; [2]) was 63.49% and 55.26%, the “Population Normal (%)” value (U2OS; [2]) was 100% and the “Population Pyknosed Nuclei (%)” value (U2OS; [2]) was 15.59% and 18.81%. The “Population Tubulin-Different-Phenotype (%)” value (U2OS; [2]) was 5.14% and 3.25%, the “Total Cell Count” value (U2OS; [2]) was 404 and 202 and the “Population Apoptotic (%)” value (U2OS; [3]) was 38.71% and 50%. For the same compound, the “Population Fragmented Nuclei (%)” value (U2OS; [3]) was 2.92% and 3.06%, the “Population Healthy Nuclei (%)” value (U2OS; [3]) was 81.98% and 83.84% and the “Population Hoechst High Intensity Objects (%)” value (U2OS; [3]) was 0%. For the same compound, the “Population Membrane Permeable-Phenotype (%)” value (U2OS; [3]) was 0.79% and 4.17%, the “Population Mitochondria Different-Phenotype (%)” value (U2OS; [3]) was 0% and 3.12% and the “Population Mitotic Cells (%)” value (U2OS; [3]) was 61.29% and 50%. The “Population Normal (%)” value (U2OS; [3]) was 100%, the “Population Pyknosed Nuclei (%)” value (U2OS; [3]) was 15.1% and 13.1% and the “Population Tubulin-Different-Phenotype (%)” value (U2OS; [3]) was 0.59% and 1.56%. The “Total Cell Count” value (U2OS; [3]) was 616 and 229 and the “Population Apoptotic (%)” value (U2OS; [4]) was 50% and 42.31%.
